# pEC50, pIC50: −log10 of the molar value.
# Tests used:
# [1] = Cytotoxicity against human HepG2.2.15 cells assessed as cell viability by tetrazolium dye uptake assay; assay type: cell-based, HepG2 2.2.15
# Outline: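 HepG2.2.15 cells (two integrated copies of HBV ayw1 genome) were seeded at 1.5 × 10^4 cells/well in DMEM with 2% FBS, 380 μg/mL G418, glutamine, antibiotics and nonessential amino acids. After 16−24 h, medium with various compound concentrations was added in triplicate and renewed on day 3. After 6 days of treatment, viability was read by MTS uptake and CC50 was calculated.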
# [2] = Selectivity index, ratio of CC50 for HepG2.2.15 cells to EC50 for HBV ayw1 infected in human HepG2(2.2.15) cells assessed as reduction in viral replication by measuring intracellular viral DNA copy
# Outline: (§1)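 Run as the HepG2.2.15 6-day assay (triplicate compound, medium with compound renewed at day 3). At the end, total intracellular DNA was isolated from the cells and HBV DNA copy number measured by TaqMan qPCR. EC50/EC90 derived; SI is CC50/EC50.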
# [3] = test system: Hepatitis B virus; assay: Antiviral activity against HBV ayw1 infected in human HepG2(2.2.15) cells assessed as reduction in viral replication by measuring extracellular viral DNA copy number after 6 days by real-time qPCR method; assay type: functional, cell-based; details: ayw1, HepG2 2.2.15, 144 h
# Outline: (§2)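 HepG2.2.15 cells (two copies of HBV ayw1 genome), 1.5 × 10^4/well in DMEM with 2% FBS and 380 μg/mL G418. After 16–24 h, compound added in triplicate, medium with compound renewed at day 3. Supernatant collected at day 6, Pronase-treated, and extracellular HBV DNA measured by TaqMan qPCR (precore/core) against an HBV DNA standard curve. EC50/EC90 derived; CC50 by MTS uptake.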
# [4] = Selectivity index, ratio of CC50 for HepG2.2.15 cells to EC50 for HBV ayw1 infected in human HepG2(2.2.15) cells assessed as reduction in viral replication by measuring extracellular viral DNA copy; outline: as §2
# [5] = test system: Hepatitis B virus; assay: Antiviral activity against HBV ayw1 infected in human HepG2(2.2.15) cells assessed as reduction in viral replication by measuring intracellular viral DNA copy number after 6 days byr by real-time qPCR assay; assay type: functional, cell-based; details: ayw1, HepG2 2.2.15, 144 h; outline: as §1
# [6] = Selectivity index, ratio of CC50 for human TZM-bl cells to EC50 for CCR5 tropic HIV1 BaL infected in human TZM-bl cells; assay type: toxicity, cell-based; details: read-out: Ratio CC50/EC50
# [7] = test system: Human immunodeficiency virus 1; assay: Antiviral activity against tenofovir-resistant CXCR4-tropic HIV-1 NL4-3 harboring reverse transcriptase K65R mutant infected in human MT4 cells assessed as inhibition of viral replication inhibition of virus-induced cytopathic effect after 6 days by XTT dye based assay; assay type: functional, cell-based; details: Human immunodeficiency virus 1, NL4-3, MT4, 144 h
# Outline: (§3)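 MT-4 cells, 1 × 10^4 per well, given compound dilutions and wild-type NL4-3 or K65R NL4-3. Virus titred to give 85–95% cell killing at day 6. Incubated 6 days at 37 °C, 5% CO2. Viability read by XTT at 450/650 nm. EC50 from CPE reduction and toxicity from uninfected drug wells, by four-parameter fit. Fold change is K65R EC50 over wild-type EC50.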
# [8] = test system: Human immunodeficiency virus 1; assay: Antiviral activity against CXCR4-tropic HIV-1 NL4-3 infected in human TZM-bl cells assessed as inhibition of virus-induced cytopathic effect preincubated with cells for 30 mins followed by viral infection measured after 48 hrs in presence of p-24 HIV-1 Ag by luciferase reporter gene assay; assay type: functional, cell-based; details: Human immunodeficiency virus 1, NL4-3, TZM-bl
# Outline: (§4)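 TZM-bl cells, 1 × 10^4 per well in DMEM with 10% FBS and 10 mM […], incubated 30 min at 37 °C with compound. Then HIV-1 NL4.3 (X4) or BaL (R5) added at 100 pg p24 Ag per well. After 48 h, cells lysed with luciferase substrate. Tat-induced luminescence read after 10 min dark incubation as a measure of replication.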
# [9] = test system: Human immunodeficiency virus 1; assay: Selectivity ratio of EC50 for tenofovir-resistant CXCR4-tropic HIV-1 NL4-3 harboring reverse transcriptase K65R mutant infected in human MT4 cells to EC50 for CXCR4-tropic HIV-1 NL4-3 infected in human MT4 cells; assay type: functional; outline: as §3
# [10] = Cytotoxicity against human MT4 cells assessed as reduction in cell viability after 6 days by XTT tetrazolium dye-based assay; outline: as §3
# [11] = Cytotoxicity against human PHA-stimulated PBMC assessed as cell viability by tetrazolium dye assay; assay type: cell-based
# [12] = test system: Human immunodeficiency virus 1; assay: Antiviral activity against CXCR4-tropic HIV-1 NL4-3 infected in human MT4 cells assessed as inhibition of virus-induced cytopathic effect after 6 days by XTT dye based assay; assay type: functional, cell-based; details: Human immunodeficiency virus 1, NL4-3, MT4, 144 h; outline: as §3
# [13] = test system: Human immunodeficiency virus 1; assay: (§5) Antiviral activity against CCR5 tropic HIV1 BaL infected in human PHA-stimulated PBMC assessed as inhibition of viral replication by measuring reduction in p24 antigen production preincubated with cells for 30 mins followed by viral infection measured on day 10 post infection in presence of IL-2 by ELISA; assay type: functional; details: Human immunodeficiency virus 1, BaL
# Outline: (§6)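 PBMCs stimulated with 2 μg/mL PHA for 3 days at 37 °C, then 5 × 10^5 cells/ml preincubated 30 min at 37 °C with serial compound dilutions plus 2 ng/mL IL-2. Infected with 1500 pg/well HIV-1 BaL or 500 pg/well other isolates. IL-2 re-added on days 3 and 6. Supernatant p24 Ag measured by ELISA at day 10. EC50 is 50% inhibition of replication.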
# [14] = Selectivity index, ratio of CC50 for human PHA-stimulated PBMC to IC50 for CXCR4-tropic HIV-1 NL4-3 infected in human PHA-stimulated PBMC
# [15] = Selectivity index, ratio of CC50 for human PHA-stimulated PBMCs to IC50 for CCR5 tropic HIV1 BaL infected in human PHA-stimulated PBMC
# [16] = test system: Human immunodeficiency virus 1; assay: Antiviral activity against CCR5 tropic HIV1 BaL infected in human TZM-bl cells assessed as inhibition of virus-induced cytopathic effect preincubated with cells for 30 mins followed by viral infection measured after 48 hrs in presence of p-24 HIV-1 Ag by luciferase reporter gene assay; assay type: functional, cell-based; details: Human immunodeficiency virus 1, BaL; outline: as §4
# [17] = Cytotoxicity against human TZM-bl cells assessed as cell viability by tetrazolium dye assay; assay type: cell-based
# [18] = test system: Human immunodeficiency virus 1; assay: as §5, with “CXCR4-tropic HIV-1 NL4-3” for “CCR5 tropic HIV1 BaL”; assay type: functional; details: Human immunodeficiency virus 1, NL4-3; outline: as §6
# [19] = Selectivity index, ratio of CC50 for human TZM-bl cells to EC50 for CXCR4-tropic HIV-1 NL4-3 infected in human TZM-bl cells; assay type: toxicity, cell-based; details: read-out: Ratio CC50/EC50
SMILES,CC50 [1],Ratio CC50/EC50 [2],pEC50 [3],EC90 [3],Ratio CC50/EC50 [4],pEC50 [5],EC90 [5],pEC50 [7],Ratio EC50 [9],CC50 at 144 h [10],CC50 [11],pEC50 [12],pIC50 [13],Ratio CC50/IC50 [14],Ratio CC50/IC50 [15],pIC50 [18],other results
C=C1[C@H](CO)[C@@H](O)C[C@@H]1n1cnc2c(=O)[nH]c(N)nc21.O [ENTECAVIR],> 1 µM,>2857,> 8.00,> 1 µM,>2381,9.46,> 1 µM,–,–,–,–,–,–,–,–,–,–
Nc1ccn([C@@H]2CS[C@H](CO)O2)c(=O)n1 [LAMIVUDINE],> 2 µM,>225,7.70,> 2 µM,>105,8.05,> 2 µM,–,–,–,–,–,–,–,–,–,–
C[C@H](Cn1cnc2c(N)ncnc21)OCP(=O)(O)O [TENOFOVIR ANHYDROUS],–,–,–,–,–,–,–,7.00,>16.7,> 20 µM,> 25 µM,> 7.22,5.85,>66,>18,6.42,selectivity ratio [6]: > 14; pEC50 [8]: 5.40; pEC50 [16]: 5.16; CC50 [17]: > 100 µM; selectivity ratio [19]: > 25
CC(C)OC(=O)OCOP(=O)(CO[C@H](C)Cn1cnc2c(N)ncnc21)OCOC(=O)OC(C)C.O=C(O)/C=C/C(=O)O [TENOFOVIR DISOPROXIL FUMARATE],–,–,–,–,–,–,–,4.95,2.3,> 20 µM,14.6 µM,–,6.66,182,66,7.10,–
Cc1cn([C@H]2C[C@H](N=[N+]=[N-])[C@@H](CO)O2)c(=O)[nH]c1=O [ZIDOVUDINE],–,–,–,–,–,–,–,8.30,1.3,> 0.5 µM,–,8.40,–,–,–,–,–

# — ChEMBL document CHEMBL4038313, “Expanding the Antiviral Spectrum of 3-Fluoro-2-(phosphonomethoxy)propyl Acyclic Nucleoside Phosphonates: Diamyl Aspartate Amidate Prodrugs” (J Med Chem, 2017)
